Experimental data published in ChEMBL document CHEMBL1777800, “Novel diarylheptanoids as inhibitors of TNF-α production” (Bioorg Med Chem Lett, 2011).
Activity calls are given as the source filed them. No cut-off for these calls is given here.

Assays:
Blood = experiment: Antiinflammatory activity in human whole blood assessed as inhibition of LPS-induced TNFalpha production at 10 uM treated for 30 mins followed by 5 hrs LPS challenge by ELISA-based WBCCS assay; assay type: functional
How it was run: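 Human whole blood cells exposed to compound 30 min, then LPS-stimulated; supernatants collected after 5 h and TNF-α determined by ELISA; expressed as percent inhibition.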

PBMC [1] = experiment: Antiinflammatory activity in human PBMC assessed as inhibition of LPS-induced TNFalpha production treated for 30 mins followed by 5 hrs LPS challenge by ELISA assay; assay type: functional, cell-based
How it was run: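 Human PBMC pre-treated with compound (0.03–100 µM) for 30 min, then LPS-stimulated 5 h; TNF-α measured. Controls: DMSO vehicle with LPS, unstimulated cells, rolipram standard. Mean ± S.E.M. of three experiments; IC50 from concentration–response.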

PBMC [2] = experiment: Cytotoxicity against human PBMC by MTS assay; assay type: cell-based
How it was run: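 Viability of human PBMC determined by MTS across the concentrations tested in the LPS-stimulated TNF-α assay.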

Mus musculus = experiment: Antiinflammatory activity in BALB/c mouse assessed as inhibition of LPS-induced TNFalpha production in plasma at 100 mg/kg, po by ELISA; assay type: functional
How it was run: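 BALB/c mice dosed orally, vehicle 0.5% carboxymethylcellulose, rolipram as standard; LPS given 1 h later. Blood drawn 1.5 h after LPS; plasma TNF-α quantified by ELISA.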

COc1ccc(CCC(=O)CC(O)CCc2cccnc2)c(OC)c1 (stereo not drawn)
inhibition at 10 µM (Blood): 22%

Cc1cccc(CCC(=O)CC(O)CCc2cccnc2)c1 (stereo not drawn)
inhibition at 10 µM (Blood): 11%

O=C(CCc1ccc(Cl)cc1)CC(O)CCc1cccnc1 (stereo not drawn)
inhibition at 10 µM (Blood): 16%

COc1ccc(COc2ccc(CCC(=O)/C=C/CCc3cccnc3)cc2OC)cc1
inhibition at 10 µM (Blood): 40%
IC50 (PBMC [1]; read-out: IC50): 24.1 µM
IC50 (PBMC [2]): > 100 µM
inhibition in vivo at 100 mg/kg (Mus musculus): 75%

COc1ccc(COc2cc(CCC(=O)/C=C/CCc3cccnc3)ccc2OC)cc1
inhibition at 10 µM (Blood): 19%

COc1ccc(COc2cc(CCC(=O)CC(O)CCc3cccnc3)ccc2OC)cc1 (stereo not drawn)
inhibition at 10 µM (Blood): 44%
IC50 (PBMC [1]; read-out: IC50): 5.7 µM
IC50 (PBMC [2]): > 100 µM
inhibition in vivo at 100 mg/kg (Mus musculus): 71%

N#Cc1ccc(CCC(=O)CC(O)CCc2cccnc2)cc1 (stereo not drawn)
inhibition at 10 µM (Blood): 35%

COc1cc(/C=C/C(=O)CC(=O)/C=C/c2ccc(O)c(OC)c2)ccc1O [CURCUMIN]
IC50 (PBMC [1]): 2.71 µM
inhibition (Mus musculus): inactive

COc1ccc(CCC(=O)CC(O)CCc2cccnc2)cc1OC (stereo not drawn)
inhibition at 10 µM (Blood): 18%

CN(C)c1ccc(CCC(=O)/C=C/CCc2cccnc2)cc1
inhibition at 10 µM (Blood): 32%

COc1cccc(CCC(=O)/C=C/CCc2cccnc2)c1OC
inhibition at 10 µM (Blood): 33%

O=C(CCc1ccc2c(c1)OCO2)CC(O)CCc1cccnc1 (stereo not drawn)
inhibition at 10 µM (Blood): 41%

Cc1cccc(CCC(=O)/C=C/CCc2cccnc2)c1
inhibition at 10 µM (Blood): 25%

CN(C)c1ccc(CCC(=O)CC(O)CCc2cccnc2)cc1 (stereo not drawn)
inhibition at 10 µM (Blood): 0%

COc1ccc(CCC(=O)/C=C/CCc2cccnc2)c(OC)c1
inhibition at 10 µM (Blood): 56%
inhibition (PBMC [1]): Dose-dependent effect
IC50 (PBMC [1]; read-out: IC50): 2 µM
IC50 (PBMC [2]): 38 µM
inhibition in vivo at 100 mg/kg (Mus musculus): 79%

COc1ccc(OC)c(CCC(=O)/C=C/CCc2cccnc2)c1
inhibition at 10 µM (Blood): 0%

N#Cc1ccc(CCC(=O)/C=C/CCc2cccnc2)cc1
inhibition at 10 µM (Blood): 9%

COc1ccc(COc2ccc(CCC(=O)CC(O)CCc3cccnc3)cc2OC)cc1 (stereo not drawn)
inhibition at 10 µM (Blood): 2%

COc1ccc(OC)c(CCC(=O)CC(O)CCc2cccnc2)c1 (stereo not drawn)
inhibition at 10 µM (Blood): 0%

O=C(/C=C/CCc1cccnc1)CCc1ccc(F)cc1
inhibition at 10 µM (Blood): 35%

COc1cc(CCC(=O)/C=C/CCc2cccnc2)cc(OC)c1OC
inhibition at 10 µM (Blood): 23%

O=C(/C=C/CCc1cccnc1)CCc1ccccc1
inhibition at 10 µM (Blood): 0%

COc1ccc(CCC(=O)/C=C/CCc2cccnc2)cc1OC
inhibition at 10 µM (Blood): 56%
inhibition (PBMC [1]): Dose-dependent effect
IC50 (PBMC [1]; read-out: IC50): 2.5 µM
IC50 (PBMC [2]): 80 µM
inhibition in vivo at 100 mg/kg (Mus musculus): 50%

COc1cc(CCC(=O)CC(O)CCc2cccnc2)cc(OC)c1OC (stereo not drawn)
inhibition at 10 µM (Blood): 12%

COc1cccc(CCC(=O)CC(O)CCc2cccnc2)c1OC (stereo not drawn)
inhibition at 10 µM (Blood): 10%

O=C(CC(O)CCc1cccnc1)/C(=C\CCc1cccnc1)Cc1ccc(Cl)cc1 (stereo not drawn)
inhibition at 10 µM (Blood): 32%

O=C(CCc1ccccc1)CC(O)CCc1cccnc1 (stereo not drawn)
inhibition at 10 µM (Blood): 3%

O=C(CCc1ccc(F)cc1)CC(O)CCc1cccnc1 (stereo not drawn)
inhibition at 10 µM (Blood): 34%
